Experimental data taken from ChEMBL document CHEMBL1121369, “Antihypertensive (2-aminoethyl)thiourea derivatives. 1” (J Med Chem, 1980).
Where “and” joins values, the source holds several entries; their conditions need not be identical. Equal entries are not always repeated.

Assays:
[1] = test system: Rattus norvegicus; assay: Compound is measured for oral antihypertensive activity in groups of 6-12 conscious spontaneously hypertensive rats at 10 mg/kg; format: functional
Procedure, shortened: (§1)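 Male spontaneously hypertensive rats of Wistar–Okamoto origin (12–15 weeks old, bred in-house) were dosed orally, in groups of 6–12 and conscious. Each rat was warmed for 5–10 min at 37–38 °C, then restrained. Systolic pressure was read indirectly at the tail with an occluding cuff and a piezoelectric pulse transducer, before dosing and at 1, 3, 6 and 24 h after.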

[2] = test system: Rattus norvegicus; assay: Compound is measured for oral antihypertensive activity in groups of 6-12 conscious spontaneously hypertensive rats at 50 mg/kg(fall in systolic blood pressure 6-24 hr after dosing); format: functional, Artery; procedure, shortened: as §1
[3] = test system: Rattus norvegicus; assay: Compound is measured for oral antihypertensive activity in groups of 6-12 conscious spontaneously hypertensive rats at 250 mg/kg; format: functional; procedure, shortened: as §1
[4] = test system: Rattus norvegicus; assay: Compound is measured for oral antihypertensive activity in groups of 6-12 deoxy-corticosterone-sodium hypertensive (DOCA-Na) rats at 10 mg/kg; format: functional
Procedure, shortened: (§2)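 DOCA-Na rats were given two weeks to become hypertensive (systolic above 200 mmHg) and were then dosed orally, in groups of 6–12 and unanesthetized. Rats were warmed for 5–10 min at 37–38 °C and restrained. Systolic tail pressure was read with a cuff and pneumatic pulse transducer, before dosing and at 1, 3, 6 and 24 h post-dose.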

[5] = test system: Rattus norvegicus; assay: Compound is measured for oral antihypertensive activity in groups of 6-12 conscious spontaneously hypertensive rats at 100 mg/kg; format: functional; procedure, shortened: as §1
[6] = test system: Rattus norvegicus; assay: Compound is measured for oral antihypertensive activity in groups of 6-12 conscious spontaneously hypertensive rats at 75 mg/kg; format: functional; procedure, shortened: as §1
[7] = test system: Rattus norvegicus; assay: Compound is measured for oral antihypertensive activity in groups of 6-12 conscious spontaneously hypertensive rats at 200 mg/kg; Range is 15-20%; format: functional; procedure, shortened: as §1
[8] = test system: Rattus norvegicus; assay: Compound is measured for oral antihypertensive activity in groups of 6-12 conscious spontaneously hypertensive rats at 100 mg/kg; Range is 15-20%; format: functional; procedure, shortened: as §1
[9] = test system: Rattus norvegicus; assay: Compound is measured for oral antihypertensive activity in groups of 6-12 deoxy-corticosterone-sodium hypertensive (DOCA-Na) rats at 0.5 mg/kg; format: functional; procedure, shortened: as §2
[10] = Therapeutic ratio is oral dose producing sedation/reduction in blood pressure; format: ADME, tissue-based
[11] = test system: Rattus norvegicus; assay: Oral dose required to cause 20% fall in sedation; Decrease spontaneous motor activity; format: functional
Procedure, shortened: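 Normotensive rats were dosed orally. Spontaneous motor activity was counted with an electronic motility meter over a 10-min period starting 1 h after dosing. The dose was estimated from dose–response curves, with 95% fiducial limits.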

[12] = test system: Rattus norvegicus; assay: Compound is measured for oral antihypertensive activity in groups of 6-12 conscious spontaneously hypertensive rats at 1 mg/kg; Range is 15-20%; format: functional; procedure, shortened: as §1
[13] = test system: Rattus norvegicus; assay: Compound is measured for oral antihypertensive activity in groups of 6-12 deoxy-corticosterone-sodium hypertensive (DOCA-Na) rats at 1 mg/kg; Range is 15-20%; format: functional; procedure, shortened: as §2
[14] = test system: Rattus norvegicus; assay: Compound is measured for oral antihypertensive activity in groups of 6-12 conscious spontaneously hypertensive rats at 10 mg/kg (fall in systolic blood pressure 6-24 hr after dosing); format: functional, Artery; procedure, shortened: as §1
[15] = test system: Rattus norvegicus; assay: (§3) Oral dose required to cause 20% fall in blood pressure; format: functional
[16] = test system: Canis familiaris; assay: Oral dose required to cause 20% fall in sedation; Range is 30-60; format: functional, Canis lupus familiaris
[17] = test system: Rattus norvegicus; assay: Compound is measured for oral antihypertensive activity in groups of 6-12 conscious spontaneously hypertensive rats at 0.5 mg/kg; format: functional; procedure, shortened: as §1
[18] = Therapeutic ratio is oral dose producing sedation/reduction in blood pressure; Range is 30-60; format: ADME, tissue-based
[19] = test system: Canis familiaris; assay: as §3; format: functional, Canis lupus familiaris
[20] = test system: Rattus norvegicus; assay: (§4) Oral dose required to cause 20% fall in sedation; Increase in foot shock rate; format: functional
Procedure, shortened: (§5)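 Male Charles River C-D rats and squirrel monkeys were trained to press a lever at a stable rate to postpone a 5-s foot shock, given every 20 s on failure. Drugs were given orally, with control sessions before, between and after test sessions. Avoidance-rate decrease and the increase in shocks/hour were recorded. Significance threshold: a 12% decrease or 4 extra shocks/hour (p ≤ 0.05).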

[21] = test system: Monkey; assay: as §4; format: functional; procedure, shortened: as §5
[22] = test system: Rattus norvegicus; assay: Compound is measured for oral antihypertensive activity in groups of 6-12 deoxy-corticosterone-sodium hypertensive (DOCA-Na) rats at 10 mg/kg (fall in systolic blood pressure 6-24 hr after dosing); format: functional, Artery; procedure, shortened: as §2
[23] = test system: Rattus norvegicus; assay: Compound is measured for oral antihypertensive activity in groups of 6-12 conscious spontaneously hypertensive rats at 250 mg/kg; Range is 10-15%; format: functional; procedure, shortened: as §1
[24] = test system: Rattus norvegicus; assay: Compound is measured for oral antihypertensive activity in groups of 6-12 deoxy-corticosterone-sodium hypertensive (DOCA-Na) rats at 10 mg/kg; Range is 10-15%; format: functional; procedure, shortened: as §2
[25] = test system: Rattus norvegicus; assay: Compound is measured for oral antihypertensive activity in groups of 6-12 conscious spontaneously hypertensive rats at 60 mg/kg; format: functional; procedure, shortened: as §1
[26] = test system: Rattus norvegicus; assay: Compound is measured for oral antihypertensive activity in groups of 6-12 deoxy-corticosterone-sodium hypertensive (DOCA-Na) rats at 60 mg/kg(fall in systolic blood pressure 6-24 h after dosing); format: functional, Artery; procedure, shortened: as §2
[27] = test system: Rattus norvegicus; assay: Compound is measured for oral antihypertensive activity in groups of 6-12 conscious spontaneously hypertensive rats at 175 mg/kg; format: functional; procedure, shortened: as §1
[28] = test system: Rattus norvegicus; assay: Compound is measured for oral antihypertensive activity in groups of 6-12 conscious spontaneously hypertensive rats at 10 mg/kg(fall in systolic blood pressure 6-24 hr after dosing); format: functional, Artery; procedure, shortened: as §1
[29] = test system: Rattus norvegicus; assay: Compound is measured for oral antihypertensive activity in groups of 6-12 deoxy-corticosterone-sodium hypertensive (DOCA-Na) rats at 10 mg/kg(fall in systolic blood pressure 6-24 hr after dosing); format: functional, Artery; procedure, shortened: as §2
[30] = test system: Rattus norvegicus; assay: Compound is measured for oral antihypertensive activity in groups of 6-12 conscious spontaneously hypertensive rats at 85 mg/kg; format: functional; procedure, shortened: as §1
[31] = test system: Rattus norvegicus; assay: Compound is measured for oral antihypertensive activity in groups of 6-12 deoxy-corticosterone-sodium hypertensive (DOCA-Na) rats at 10 mg/kg; Range is 15-20%; format: functional; procedure, shortened: as §2
[32] = test system: Rattus norvegicus; assay: Compound is measured for oral antihypertensive activity in groups of 6-12 conscious spontaneously hypertensive rats at 10 mg/kg; Range is 15-20%; format: functional; procedure, shortened: as §1
[33] = test system: Rattus norvegicus; assay: Compound is measured for oral antihypertensive activity in groups of 6-12 deoxy-corticosterone-sodium hypertensive (DOCA-Na) rats at 5 mg/kg; Range is 10-15%; format: functional; procedure, shortened: as §2
[34] = test system: Rattus norvegicus; assay: Compound is measured for oral antihypertensive activity in groups of 6-12 deoxy-corticosterone-sodium hypertensive (DOCA-Na) rats at 1 mg/kg; format: functional; procedure, shortened: as §2
[35] = test system: Rattus norvegicus; assay: Compound is measured for oral antihypertensive activity in groups of 6-12 conscious spontaneously hypertensive rats at 1 mg/kg (fall in systolic blood pressure 6-24 hr after dosing); format: functional, Artery; procedure, shortened: as §1
[36] = test system: Rattus norvegicus; assay: Compound is measured for oral antihypertensive activity in groups of 6-12 conscious spontaneously hypertensive rats at 45 mg/kg; Range is 10-15%; format: functional; procedure, shortened: as §1
[37] = test system: Rattus norvegicus; assay: Compound is measured for oral antihypertensive activity in groups of 6-12 conscious spontaneously hypertensive rats at 160 mg/kg; Range is 15-20%; format: functional; procedure, shortened: as §1
[38] = test system: Rattus norvegicus; assay: Compound is measured for oral antihypertensive activity in groups of 6-12 conscious spontaneously hypertensive rats at 30 mg/kg; format: functional; procedure, shortened: as §1
[39] = in vivo; conditions: blood, po

NCC/N=C(\S)Nc1c(Cl)cc([N+](=O)[O-])cc1Cl.O=C(O)/C=C\C(=O)O
Effect [1]: <10% | Effect [2]: >20%

N/N=C(\S)Nc1c(Cl)cccc1Cl
Effect [3]: <10%

NCCNC(=O)Nc1c(Cl)cccc1Cl
Effect [4]: <10% | Effect [3]: <10%

CCOC(=O)CC/N=C(\S)Nc1c(Cl)cccc1Cl
Effect [5]: <10%

CNCC/N=C(\S)Nc1c(Cl)cccc1Cl.O=C(O)/C=C\C(=O)O
Effect [5]: <10%

N#CCCNC(=S)Nc1c(Cl)cccc1Cl
Effect [6]: <10%

NCCC/N=C(\S)Nc1c(Cl)cccc1Cl
Effect [7]: 15%

CCO.NCC/N=C(\S)Nc1c(F)cccc1F.O=C(O)CCC(=O)O
Effect [1]: <10% | Effect [4]: <10%

COc1cccc(OC)c1/N=C(\S)NCCN.O=C(O)/C=C\C(=O)O
Effect [5]: <10%

NCC/N=C(\S)Nc1c(Cl)cc(Cl)cc1Cl.O=C(O)/C=C\C(=O)O
Effect [8]: 15% | Effect [1]: <10%

NCC/N=C(\S)Nc1c(Cl)cccc1Cl.O=C(O)/C=C\C(=O)O
Effect [9]: <10% | Ratio [10]: 0.28 and 0.71 | Dose [11]: 0.69 mg/kg | Effect [12]: 15% | Effect [13]: 15% | Effect [14]: >20% | Dose [15]: 2.4 mg/kg | Dose [16]: 30 mg/kg | Effect [17]: <10% | selectivity ratio [18]: 30 | Dose [19]: 1 mg/kg | Dose [20]: 1.7 mg/kg | Dose [21]: >64 mg/kg | Effect [22]: >20%

NCC/N=C(\N)Nc1c(Cl)cccc1Cl
Effect [23]: 10% | Effect [24]: 10%

N/C(S)=N/c1c(Cl)cccc1Cl
Effect [25]: <10% | Effect [26]: < 10%

Cc1ccc(/N=C(\S)NCCN)c(Cl)c1.O=C(O)/C=C\C(=O)O
Effect [5]: <10%

O=C(O)CC/N=C(\S)Nc1c(Cl)cccc1Cl
Effect [5]: <10%

OCC/N=C(\S)Nc1c(Cl)cccc1Cl
Effect [27]: <10%

NCC/N=C(\S)Nc1c(Br)cccc1Br
Effect [28]: >20% | Effect [12]: 15% | Effect [29]: >20%

CNCCN(C)/C(S)=N/c1c(Cl)cccc1Cl.O=C(O)/C=C\C(=O)O
Effect [30]: <10%

CC(=O)NCC/N=C(\N)Nc1c(Cl)cccc1Cl
Effect [4]: <10% | Effect [3]: <10%

NC(=O)CC/N=C(\S)Nc1c(Cl)cccc1Cl
Effect [5]: <10%

CS/C(=N\CCN)Nc1c(Cl)cccc1Cl
Effect [31]: 15% | Effect [32]: 15%

Cc1cccc(C)c1/N=C(\S)NCCN.O=C(O)CCC(=O)O
Effect [32]: 15% | Effect [29]: >20%

NCC/N=C(\S)Nc1cccc(Cl)c1Cl.O=C(O)/C=C\C(=O)O
Effect [28]: >20% | Effect [33]: 10% | Effect [34]: <10% | Effect [35]: >20% | Effect [17]: <10% | Effect [29]: >20%

NS(=O)(=O)CC/N=C(\S)Nc1c(Cl)cccc1Cl
Effect [8]: 15%

Cc1ccc(/N=C(\S)NCCN)c(C)c1.O=C(O)/C=C\C(=O)O
Effect [5]: <10%

CN1CCN(/C(S)=N/c2c(Cl)cccc2Cl)CC1.Cl
Effect [25]: <10%

CCN(CC)CC/N=C(\S)Nc1c(Cl)cccc1Cl.Cl
Effect [36]: 10%

CN1CCN(CC/N=C(\S)Nc2c(Cl)cccc2Cl)CC1.Cl.Cl
Effect [37]: 15%

Cl.NCC/N=C(\S)Nc1ccccc1
Effect [1]: <10%

Cl.N=C(N)CC/N=C(\S)Nc1c(Cl)cccc1Cl
Effect [5]: <10%

Cl.S=C(NCCN1CCCCC1)Nc1c(Cl)cccc1Cl
Effect [38]: <10%

Clc1cccc(Cl)c1NC1=NCCN1 [CLONIDINE]
Effect [9]: >20% | Ratio [10]: 3 | selectivity ratio [10]: 1.83 | Dose [15]: 0.06 mg/kg | Effect [17]: >20% | selectivity ratio [39]: 0.8 | Dose [19]: 0.3 mg/kg | Dose [21]: 0.7 mg/kg
